The source of these data is PubChem BioAssay AID463079 (The Scripps Research Institute Molecular Screening Center, 2010).

Among all 330,000 compounds or so, about 2,000 (0.61%) were called active. This is one part of a sample in which actives are shown more often than they occur.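 How the source made its calls: active means inhibition above that plate's mean sample inhibition plus 3 SD (cut at about 26% in these data); inactive means the rest.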

This experiment can be described thus: ATP-evoked calcium signal inhibitors, parental CHO, primary screen, counter-screen for OX1R antagonist project, cell-based, fluorescence, Fluo-8 calcium dye (AID 463079).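 Further: 0% = ATP-challenged DMSO wells and 100% = DMSO wells without ATP.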 The settings on record: parental CHO-K1, ATP-induced calcium, Fluo-8 fluorescence; at 5.6 µM; hits give high values. In short, it runs like this: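 Material – parental CHO cells · Reagent – ATP stimulus · Compound – single nominal dose of 5.6 µM per compound · Detection – Fluo-8 fluorescence · Read-out basis – percent inhibition of calcium signal · Controls – ATP-challenged DMSO wells low, unchallenged DMSO wells high · Repeats – no replicates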
A word on the inhibition: it is the change of the read-out against control, counted positive when it falls. In the case of `COC(=O)c1ccc(C(=O)NC2CC(C)(C)Cc3c2cnn3-c2ccc(F)cc2)nc1` (stereo not given), the inhibition is -9.97% (inactive).

As to `CC1CCCCN1CCCNC(=O)Cn1ncc2c([nH]c3ccccc32)c1=O` (stereo not given), the inhibition is -10.7% (inactive).

`COc1ccc(C(=O)OCC(=O)c2cc(C)n(CC3CCCO3)c2C)cc1[N+](=O)[O-]` (stereo not given): the inhibition is -4.71% (inactive).

As for `CCCCn1c(N)c(N(CCOC)C(=O)c2cccc(OCc3ccccc3)c2)c(=O)[nH]c1=O`, the inhibition is -12.8% (inactive).

On to `COc1ccc(S(=O)(=O)Nc2cccnc2)c(Cl)c1Cl`, for which the inhibition is -1.47% (inactive).

On to `CC(OC(=O)/C=C/c1ccccc1)C(=O)Nc1ccc(C(N)=O)cc1` (stereo not given), for which the inhibition is -8.76% (inactive).

In the case of `CCN(CC)C(=O)N(CC)Cc1ccccc1`, the inhibition was -0.04% (inactive).

For the compound `Cc1cc(Br)ccc1NC(=O)c1cnc(N2CCN(c3ccccn3)CC2)c2ccccc12`, the inhibition was -29.1% (inactive).

On to `CCOC(=O)c1c(C)[nH]c(C(=O)COc2ccc3c(c2)OCO3)c1C`, for which the inhibition was 39.2% (active).

For the compound `CN(C)c1ccc(C=C2C(=O)OC3(CCCC3)OC2=O)cc1`, the inhibition is -4.66% (inactive).

With `COC(=O)Cn1cc(/C=C/[N+](=O)[O-])c2ccccc21`, the inhibition is -9.14% (inactive).

As to `O=C(O)CCN1C(=O)CC2(CCCCC2)C1=O`, the inhibition is 6.17% (inactive).

As to `FC(F)(F)C1CCCN(c2nsc3ccccc23)C1` (stereo not given), the inhibition is 51.7% (active).

Turning to `O=C(Nc1ccc2c(c1)OCCO2)c1cnccn1`, the inhibition was -2.07% (inactive).

On to `CC1(C)CC[C@]2(C(=O)O)CC[C@]3(C)C(=CCC4[C@@]5(C)CC[C@H](O)C(C)(C)C5[C@H](O)C[C@]43C)[C@@H]2C1` (stereo not given in full), for which the inhibition is -9.31% (inactive).

As for `Cc1ccc(S(=O)(=O)NC(C(=O)N2CCOCCOCCOCCOCC2)c2ccccc2)cc1` (stereo not given), the inhibition was -9.77% (inactive).

For `O=C(Nc1cccc(Br)c1)c1ccc2snnc2c1`, the inhibition is 17.8% (inactive).

For the compound `COc1cc(CC(=O)Nc2nc(-c3ccc(F)c(F)c3)cs2)cc(OC)c1OC`, the inhibition is 50.5% (active).

For the compound `NNC(=O)CNC(c1ccccc1)c1cc(Cl)ccc1NC(=O)c1ccccc1` (stereo not given), the inhibition was -31.4% (inactive).

On to `CCOC(=O)COn1c(=O)c(-c2ccc(OCC)cc2)[n+]([O-])c2ccccc21`, for which the inhibition is -6.3% (inactive).

For the compound `CCN(CC)c1ccc(/C=N/NC(=O)c2cnccn2)c(O)c1`, the inhibition is 43.5% (active).

Take `O=C1c2ccccc2C(=O)N1CCC#Cc1ccc2cc(C3(O)CCCCC3)oc(=O)c2c1`: the inhibition was -14.2% (inactive).

`Cc1ccc2cc(CCNC(=O)c3ccc4c(c3)OCO4)c(=O)[nH]c2c1`: the inhibition is -18% (inactive).

Consider `Cc1nnc(SCC(=O)N2c3ccccc3C(C)(c3ccc(Cl)cc3)CC2(C)C)s1` (stereo not given), for which the inhibition was -18.2% (inactive).

Consider `CCOC(=O)C1CCN(Cc2c(C(=O)N3CCOCC3)nc3c(C)cccn23)CC1`, for which the inhibition was -3.54% (inactive).
